The record followed here is the M2OR odorant receptor database.

Common to all, as to conditions: stereoisomer not certain
Assay [1] deals with T1, OR2T34 (Homo sapiens) (UniProt Q8NGX1).
T1 sequence (whole entry): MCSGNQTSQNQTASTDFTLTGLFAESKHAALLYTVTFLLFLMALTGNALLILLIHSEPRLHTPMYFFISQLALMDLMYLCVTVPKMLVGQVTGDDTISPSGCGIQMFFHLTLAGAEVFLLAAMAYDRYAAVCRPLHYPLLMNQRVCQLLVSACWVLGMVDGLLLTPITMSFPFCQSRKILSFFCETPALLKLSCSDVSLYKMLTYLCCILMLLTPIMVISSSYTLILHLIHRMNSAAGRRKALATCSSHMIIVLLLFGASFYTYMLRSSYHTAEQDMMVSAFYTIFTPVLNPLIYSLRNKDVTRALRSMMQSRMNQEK
Summed up: (§1)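 Transient luciferase assays in mammalian cell lines were common, though methods varied by source. The values come from published papers and their supplementary material, with extra details from the original authors when needed. Responsive refers to a measured signal the original authors judged statistically different from baseline, and non-responsive (inactive) to the remainder.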

Assay [2] deals with T2, OR2T4 (Homo sapiens) (UniProt Q8NH00).
T2 sequence (whole entry): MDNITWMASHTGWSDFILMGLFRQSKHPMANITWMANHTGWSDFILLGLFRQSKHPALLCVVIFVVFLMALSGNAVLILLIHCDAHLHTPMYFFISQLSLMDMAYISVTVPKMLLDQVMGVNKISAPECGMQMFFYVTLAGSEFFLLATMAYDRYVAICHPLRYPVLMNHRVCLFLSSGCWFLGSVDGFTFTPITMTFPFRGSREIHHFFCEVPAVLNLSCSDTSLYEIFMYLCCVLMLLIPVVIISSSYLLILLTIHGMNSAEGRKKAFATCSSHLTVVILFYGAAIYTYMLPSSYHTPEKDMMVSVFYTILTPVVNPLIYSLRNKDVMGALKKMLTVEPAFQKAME
Summed up: as §1

Assay [3] concerns the target T3, OR2W1 (Homo sapiens) (UniProt Q9Y3N9).
T3 sequence (whole entry): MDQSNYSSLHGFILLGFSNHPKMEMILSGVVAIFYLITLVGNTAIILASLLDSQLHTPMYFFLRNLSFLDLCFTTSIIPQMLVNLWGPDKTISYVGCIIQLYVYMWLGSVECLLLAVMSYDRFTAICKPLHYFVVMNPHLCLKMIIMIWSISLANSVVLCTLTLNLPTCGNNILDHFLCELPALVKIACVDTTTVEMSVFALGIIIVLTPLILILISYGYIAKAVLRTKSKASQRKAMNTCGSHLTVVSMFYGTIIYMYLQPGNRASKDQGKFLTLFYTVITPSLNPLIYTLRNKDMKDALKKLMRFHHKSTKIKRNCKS
Summed up:
as §1

Assay [4] deals with T4, OR2W1.
T4 sequence (whole entry): T3 sequence (whole entry) with M81V
The essentials: as §1

The target in assay [5] is T5, OR2T33 (Homo sapiens) (UniProt Q8NG76).
T5 sequence (whole entry): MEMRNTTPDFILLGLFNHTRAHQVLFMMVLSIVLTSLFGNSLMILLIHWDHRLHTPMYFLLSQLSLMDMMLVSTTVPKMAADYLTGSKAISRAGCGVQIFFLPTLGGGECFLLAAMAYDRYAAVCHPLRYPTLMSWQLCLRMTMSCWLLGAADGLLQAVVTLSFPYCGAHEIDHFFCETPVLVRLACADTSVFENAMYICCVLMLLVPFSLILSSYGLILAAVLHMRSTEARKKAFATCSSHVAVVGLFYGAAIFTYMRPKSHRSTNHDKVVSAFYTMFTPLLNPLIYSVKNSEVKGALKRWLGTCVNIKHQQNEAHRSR
Summed up:
as §1

The target in assay [6] is T6, OR2T35 (Homo sapiens) (UniProt Q8NGX2).
T6 sequence (whole entry): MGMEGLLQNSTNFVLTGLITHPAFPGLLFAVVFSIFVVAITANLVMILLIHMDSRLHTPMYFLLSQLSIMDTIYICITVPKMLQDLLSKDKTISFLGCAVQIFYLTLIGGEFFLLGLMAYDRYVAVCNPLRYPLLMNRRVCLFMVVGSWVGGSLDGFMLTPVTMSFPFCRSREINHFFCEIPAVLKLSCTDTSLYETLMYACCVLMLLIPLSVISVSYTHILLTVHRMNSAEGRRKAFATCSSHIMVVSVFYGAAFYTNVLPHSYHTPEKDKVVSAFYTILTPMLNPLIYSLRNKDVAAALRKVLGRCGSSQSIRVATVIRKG
The essentials:
as §1

Assay [7] addresses T7, OR2T5 (Homo sapiens) (UniProt Q6IEZ7).
T7 sequence (whole entry): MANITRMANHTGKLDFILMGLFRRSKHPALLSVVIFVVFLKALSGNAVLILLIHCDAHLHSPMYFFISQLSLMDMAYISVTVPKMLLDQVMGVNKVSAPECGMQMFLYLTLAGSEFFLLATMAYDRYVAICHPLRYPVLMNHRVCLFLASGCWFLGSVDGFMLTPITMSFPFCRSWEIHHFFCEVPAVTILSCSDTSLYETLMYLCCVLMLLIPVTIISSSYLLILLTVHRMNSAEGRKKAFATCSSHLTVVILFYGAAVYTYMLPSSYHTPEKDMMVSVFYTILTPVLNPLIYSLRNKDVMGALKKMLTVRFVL
The essentials: as §1

For assay [8], the target named is T8, OR2T6 (Homo sapiens) (UniProt Q8NHC8).
T8 sequence (whole entry): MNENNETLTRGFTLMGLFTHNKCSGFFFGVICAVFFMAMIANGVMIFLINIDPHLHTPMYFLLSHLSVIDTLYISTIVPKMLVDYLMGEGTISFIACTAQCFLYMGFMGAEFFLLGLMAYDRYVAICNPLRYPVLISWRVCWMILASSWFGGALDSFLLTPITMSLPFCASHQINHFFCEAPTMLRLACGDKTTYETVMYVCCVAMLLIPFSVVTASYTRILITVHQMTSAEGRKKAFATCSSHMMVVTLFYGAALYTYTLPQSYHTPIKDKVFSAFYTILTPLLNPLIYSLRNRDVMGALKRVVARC
Summed up:
as §1

Assay [9] deals with T9, OR2T7 (Homo sapiens) (UniProt P0C7T2).
T9 sequence (whole entry): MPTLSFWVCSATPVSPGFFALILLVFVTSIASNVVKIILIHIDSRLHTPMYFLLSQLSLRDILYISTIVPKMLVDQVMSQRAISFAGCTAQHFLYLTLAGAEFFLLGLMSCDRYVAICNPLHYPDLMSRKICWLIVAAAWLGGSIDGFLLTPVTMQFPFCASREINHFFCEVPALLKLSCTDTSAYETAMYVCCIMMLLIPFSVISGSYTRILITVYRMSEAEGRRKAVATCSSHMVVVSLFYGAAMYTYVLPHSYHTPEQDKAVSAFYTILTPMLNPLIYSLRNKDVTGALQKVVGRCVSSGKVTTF
Summed up:
as §1

Assay [10] deals with T10, OR2T8 (Homo sapiens) (UniProt A6NH00).
T10 sequence (whole entry): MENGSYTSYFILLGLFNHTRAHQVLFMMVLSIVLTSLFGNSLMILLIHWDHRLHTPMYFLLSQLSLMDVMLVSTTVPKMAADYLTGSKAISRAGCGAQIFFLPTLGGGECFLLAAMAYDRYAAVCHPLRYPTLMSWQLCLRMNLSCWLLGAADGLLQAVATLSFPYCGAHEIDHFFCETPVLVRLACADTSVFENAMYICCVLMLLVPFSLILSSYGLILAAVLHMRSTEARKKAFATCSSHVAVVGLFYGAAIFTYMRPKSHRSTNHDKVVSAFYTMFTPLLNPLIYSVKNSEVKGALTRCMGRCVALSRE
The essentials: as §1

Assay [11] deals with T11, OR2V1 (Homo sapiens) (UniProt Q8NHB1).
T11 sequence (whole entry): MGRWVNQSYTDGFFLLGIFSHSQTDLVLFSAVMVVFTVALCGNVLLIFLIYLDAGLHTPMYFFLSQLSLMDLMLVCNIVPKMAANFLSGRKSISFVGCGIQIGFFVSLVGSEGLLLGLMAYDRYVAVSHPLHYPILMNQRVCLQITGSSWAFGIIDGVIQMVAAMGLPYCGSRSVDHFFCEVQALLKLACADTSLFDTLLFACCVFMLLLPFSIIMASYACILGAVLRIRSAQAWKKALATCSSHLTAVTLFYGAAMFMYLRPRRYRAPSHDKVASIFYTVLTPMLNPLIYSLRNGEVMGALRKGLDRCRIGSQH
The essentials: as §1

Assay [12] has as its target T12, OR2V2 (Homo sapiens) (UniProt Q96R30).
T12 sequence (whole entry): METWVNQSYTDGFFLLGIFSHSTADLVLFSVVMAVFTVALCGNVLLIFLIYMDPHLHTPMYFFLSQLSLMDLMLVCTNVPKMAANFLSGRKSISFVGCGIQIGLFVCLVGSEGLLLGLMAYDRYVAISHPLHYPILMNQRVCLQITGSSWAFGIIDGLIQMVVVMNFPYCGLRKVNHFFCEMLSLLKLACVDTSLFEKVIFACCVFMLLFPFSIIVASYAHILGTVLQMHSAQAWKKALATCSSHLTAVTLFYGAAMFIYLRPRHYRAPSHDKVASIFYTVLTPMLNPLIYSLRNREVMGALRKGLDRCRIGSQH
The essentials:
as §1

Assay [13] relates to T13, OR2T3 R298C.
T13 sequence (whole entry): T1 sequence (whole entry) with H109Y, M202T, T204M, T214A, R239H, R267P, R298C
Summed up: as §1

The subject of assay [14] is T14, OR2T3 Y109H.
T14 sequence (whole entry): T1 sequence (whole entry) with M202T, T204M, T214A, R239H, R267P
Summed up: as §1

Assay [15] deals with T15, OR2T5 K13R K41M G45E.
T15 sequence (whole entry): T7 sequence (whole entry) with K13R, K41M, G45E
The essentials: as §1

The subject of assay [16] is T16, OR2T5 K13R L134F.
T16 sequence (whole entry): T7 sequence (whole entry) with K13R, L134F
The essentials: as §1

In assay [17] the test system is T17, OR2T6 C23G.
T17 sequence (whole entry): T8 sequence (whole entry) with C23G
Summed up:
as §1

The subject of assay [18] is T18, OR2T7.
T18 sequence (whole entry): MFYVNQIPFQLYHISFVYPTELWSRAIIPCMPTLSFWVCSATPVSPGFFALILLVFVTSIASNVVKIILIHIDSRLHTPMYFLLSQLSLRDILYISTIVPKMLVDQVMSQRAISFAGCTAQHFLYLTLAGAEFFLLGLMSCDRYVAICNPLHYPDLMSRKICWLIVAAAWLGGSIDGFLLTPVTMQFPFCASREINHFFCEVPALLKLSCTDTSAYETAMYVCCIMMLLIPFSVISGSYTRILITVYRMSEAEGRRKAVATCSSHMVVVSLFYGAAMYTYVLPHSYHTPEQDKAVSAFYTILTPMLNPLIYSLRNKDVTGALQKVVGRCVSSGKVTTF
Summed up:
as §1

The subject of assay [19] is T19, OR2W1 G96V.
T19 sequence (whole entry): T3 sequence (whole entry) with G96V
The essentials: as §1

Molecules are shown by their SMILES. Numbering of substitutions follows the chain as printed.
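Note: active if original authors judged signal statistically different from baseline.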

For the molecule `CC(C)=CCCC(C)=CCO`, the “odorant receptor agonist call” value in assay [1], in assay [2], in [3] and in assay [4] was “inactive” throughout.
Turning to `C=CC(C)(O)CCC=C(C)CCC=C(C)C` (configuration not stated), in assay [1], the “odorant receptor agonist call” value was “inactive”.
As for `CCC(S)C(C)CO` (configuration not stated), the “odorant receptor agonist call” value in [5], in assay [1], in assay [6], in [2], in assay [7] and in [8] was “inactive” throughout. The “odorant receptor agonist call” value in assay [9], in assay [10], in assay [11], in assay [12] and in assay [3] was “inactive” throughout.
As to `CC(=O)c1c(C)c([N+](=O)[O-])c(C(C)(C)C)c([N+](=O)[O-])c1C`, the “odorant receptor agonist call” value in assay [5], in [1], in [6], in assay [2], in [7] and in assay [8] was “inactive” each time. Moreover, the “odorant receptor agonist call” value in [9], in assay [10], in assay [11], in assay [12] and in [3] was “inactive” throughout.
Take `CC1=CCC2CC1C2(C)C` (configuration not stated): the “odorant receptor agonist call” value in assay [1] and in assay [3] was “inactive” each time. Besides, the “odorant receptor agonist call” value in assay [2] was “active”.
`CC(C)(C)C1CCCCC1OCCCCO` (configuration not stated): the “odorant receptor agonist call” value in assay [1] is “inactive”.
On to `CC(CO)CS` (configuration not stated), for which the “odorant receptor agonist call” value in assay [5], in assay [1], in assay [6], in assay [2], in assay [7] and in assay [8] was “inactive” throughout. Further, the “odorant receptor agonist call” value in assay [9], in assay [10], in assay [11], in [12] and in assay [3] was “inactive” each time.
For the molecule `CCC1OC(C)=C(O)C1=O` (configuration not stated), the “odorant receptor agonist call” value in assay [13], in assay [14], in [5], in [1], in assay [6] and in assay [2] was “inactive” in each case. For the same molecule, the “odorant receptor agonist call” value in assay [7], in assay [15], in assay [16], in assay [8], in assay [17] and in [18] was “inactive” each time. The “odorant receptor agonist call” value in [10], in assay [11], in assay [12], in assay [3] and in assay [19] was “inactive” in each case.
For `CCCCCCC=CCCC=O`, the “odorant receptor agonist call” value in [13], in assay [14], in [5], in [1], in assay [6] and in [2] was “inactive” each time. In addition, the “odorant receptor agonist call” value in [7], in assay [15], in [8], in assay [17], in assay [9] and in assay [10] was “inactive” in each case. Moreover, the “odorant receptor agonist call” value in [11], in assay [12], in assay [3] and in assay [19] was “inactive” in each case.
As to `CC1=NC(C)C(C)S1` (configuration not stated), the “odorant receptor agonist call” value in assay [13], in assay [14], in [5], in assay [1], in assay [6] and in [2] was “inactive” each time. The “odorant receptor agonist call” value in [7], in assay [15], in assay [16], in [8], in [17] and in [18] was “inactive” each time. Besides, the “odorant receptor agonist call” value in assay [10], in [11], in assay [12], in assay [3] and in assay [19] was “inactive” each time.
